Measurements published in article PMC3253719 (Anesthesia and Analgesia, 2010).
Where two headings read alike, the source gives them in different places.

Columns and labels:
rat CB2 receptors [1] = conditions: cited from earlier work
human CB2 receptors = conditions: cited from earlier work
[2] = test system: rats with spinal nerve ligation; assay: Tactile allodynia, lumbar 5-6 spinal nerve ligation neuropathic pain model; type: in vivo, rat; conditions: for Effect on tactile allodynia: several doses
How it was run: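 Male Sprague-Dawley rats (120–150 g). Under isoflurane in 100% O2, the left L6 transverse process was removed and the left L5 and L6 spinal nerves were tightly ligated with 6-0 silk. Neuropathy was confirmed by daily von Frey paw-withdrawal thresholds after ≥30 min acclimation on wire mesh. Compounds were given IP; AM630 (5 mg/kg IP) was given 15 min before the test compound. n = 6–12 per group.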

human CB2 receptor [3] = biological target: T1, human CB2 receptor (Homo sapiens, UniProt P34972); conditions: cited from earlier work
T1 sequence (P34972 whole entry): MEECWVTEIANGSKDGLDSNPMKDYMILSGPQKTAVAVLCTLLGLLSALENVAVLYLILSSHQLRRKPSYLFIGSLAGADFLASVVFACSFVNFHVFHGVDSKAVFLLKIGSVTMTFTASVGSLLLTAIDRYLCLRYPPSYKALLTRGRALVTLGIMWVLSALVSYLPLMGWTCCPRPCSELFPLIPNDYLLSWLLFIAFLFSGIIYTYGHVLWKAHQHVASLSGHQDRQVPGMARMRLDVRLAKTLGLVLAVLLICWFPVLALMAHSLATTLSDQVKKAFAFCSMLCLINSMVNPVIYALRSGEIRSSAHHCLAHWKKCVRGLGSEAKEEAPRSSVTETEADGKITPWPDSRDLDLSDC

[4] = test system: rodents with spinal nerve ligation; conditions: cited from earlier work
human CB2 receptor [5] = biological target: T1, human CB2 receptor; conditions: cited from earlier work; remark: listed apart in the source
mouse CB2 receptors = conditions: cited from earlier work
human CB2 receptor [6] = biological target: T1, human CB2 receptor; conditions: cited from earlier work; remark: listed apart in the source
human CB2 receptor [7] = biological target: T1, human CB2 receptor; conditions: cited from earlier work; remark: listed apart in the source
rat CB2 receptors [8] = conditions: cited from earlier work; remark: listed apart in the source
rat CB2 receptor [9] = biological target: T2, rat CB2 receptor (Rattus norvegicus, UniProt Q9QZN9); assay: cAMP activation assay, rat CB2; type: cell-based
T2 sequence (Q9QZN9 1-360): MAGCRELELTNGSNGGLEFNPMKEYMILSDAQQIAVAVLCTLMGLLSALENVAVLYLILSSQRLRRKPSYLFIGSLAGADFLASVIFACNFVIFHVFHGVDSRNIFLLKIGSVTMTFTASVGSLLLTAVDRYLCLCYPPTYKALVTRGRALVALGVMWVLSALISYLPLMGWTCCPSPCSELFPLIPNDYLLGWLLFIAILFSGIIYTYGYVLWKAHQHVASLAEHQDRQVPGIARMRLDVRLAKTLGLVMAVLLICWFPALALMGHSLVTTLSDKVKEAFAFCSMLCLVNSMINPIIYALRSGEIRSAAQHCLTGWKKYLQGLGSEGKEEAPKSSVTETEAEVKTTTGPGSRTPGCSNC

rat CB2 receptor [10] = biological target: T2, rat CB2 receptor; assay: GTPγ[35S] functional assay, rat CB2; type: biochemical
rat CB1 receptor [11] = biological target: T3, rat CB1 receptor (Rattus norvegicus, UniProt P20272); assay: GTPγ[35S] functional assay, rat CB1; type: biochemical
T3 sequence (P20272 whole entry): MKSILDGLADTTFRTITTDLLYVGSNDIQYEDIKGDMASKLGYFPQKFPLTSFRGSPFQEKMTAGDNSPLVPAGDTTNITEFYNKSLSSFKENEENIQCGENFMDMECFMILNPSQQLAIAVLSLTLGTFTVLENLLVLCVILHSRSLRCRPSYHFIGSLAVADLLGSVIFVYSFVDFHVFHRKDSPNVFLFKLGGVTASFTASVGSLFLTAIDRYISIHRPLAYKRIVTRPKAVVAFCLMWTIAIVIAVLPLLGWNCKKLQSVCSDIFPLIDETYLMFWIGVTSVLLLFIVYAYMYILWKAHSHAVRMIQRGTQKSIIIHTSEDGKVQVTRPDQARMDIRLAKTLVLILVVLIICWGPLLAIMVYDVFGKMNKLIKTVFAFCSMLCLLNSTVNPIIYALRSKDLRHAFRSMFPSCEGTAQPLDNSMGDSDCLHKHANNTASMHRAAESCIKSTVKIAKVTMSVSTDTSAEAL

paclitaxel-treated rats = assay: Tactile allodynia, paclitaxel-induced neuropathic pain model in rats; type: in vivo, rat; conditions: IP
How it was run: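 Male Sprague-Dawley rats (120–150 g) received paclitaxel 1.0 mg/kg IP daily for 4 days (cumulative 4 mg/kg) in 10% Cremophor EL in saline, 1 mL/kg. Baseline was taken on day 0, then daily von Frey hind-paw thresholds (≥30 min acclimation on wire mesh) until neuropathy was confirmed. The test compound was given IP, compared with vehicle-treated rats; n = 5 per group. Values were expressed as %MPE and AUC.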

human CB1 receptor [12] = biological target: T4, human CB1 receptor (Homo sapiens, UniProt P21554); assay: Radioligand competitive binding assay, human CB1; conditions: Mean Ki Human CB1, [3H]CP 55,940 was used (footnote b)
T4 sequence (P21554 whole entry): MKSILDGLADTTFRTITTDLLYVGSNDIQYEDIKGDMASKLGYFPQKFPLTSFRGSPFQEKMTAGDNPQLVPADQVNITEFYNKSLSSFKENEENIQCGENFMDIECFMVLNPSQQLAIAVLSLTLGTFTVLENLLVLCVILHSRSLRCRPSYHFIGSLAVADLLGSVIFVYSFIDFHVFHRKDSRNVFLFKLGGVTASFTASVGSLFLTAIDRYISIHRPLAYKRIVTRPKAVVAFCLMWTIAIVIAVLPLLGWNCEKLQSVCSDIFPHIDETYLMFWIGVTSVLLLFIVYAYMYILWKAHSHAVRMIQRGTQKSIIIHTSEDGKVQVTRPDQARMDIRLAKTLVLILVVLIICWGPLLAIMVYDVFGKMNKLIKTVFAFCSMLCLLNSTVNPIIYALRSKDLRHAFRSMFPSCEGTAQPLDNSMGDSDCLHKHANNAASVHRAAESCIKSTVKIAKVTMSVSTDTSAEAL

human CB2 receptor [13] = biological target: T1, human CB2 receptor; assay: GTPγ[35S] functional assay, human CB2; type: biochemical
[14] = test system: paclitaxel-treated CB2^−/− mice; assay: Tactile allodynia, paclitaxel-induced neuropathic pain model in CB2^−/− mice; type: in vivo, mouse; conditions: 10 mg/kg IP
How it was run: (§1)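 Male CB2+/+ or CB2−/− mice (20–25 g), bred and genotyped in-house, were used in a paclitaxel-induced neuropathy model. Once allodynia was established, the test compound was given at 10 mg/kg IP. Tactile paw-withdrawal thresholds were measured with von Frey filaments after ≥30 min acclimation on a wire-mesh floor; n = 5 per group.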

rat CB2 receptor [15] = biological target: T2, rat CB2 receptor; assay: Radioligand competitive binding assay, rat CB2
rat CB1 receptor [16] = biological target: T3, rat CB1 receptor; assay: cAMP activation assay, rat CB1; type: cell-based
human CB2 receptor [17] = biological target: T1, human CB2 receptor; assay: Radioligand competitive binding assay, human CB2
human CB1 receptor [18] = biological target: T4, human CB1 receptor; assay: GTPγ[35S] functional assay, human CB1; type: biochemical
naïve rats [19] = conditions: 15 mg/kg IP; historical data ref 24; cited from earlier work
rat CB1 receptor [20] = biological target: T3, rat CB1 receptor; assay: Radioligand competitive binding assay, rat CB1
[21] = test system: paclitaxel-treated CB2^+/+ mice; assay: Tactile allodynia, paclitaxel-induced neuropathic pain model in CB2^+/+ mice; type: in vivo, mouse; conditions: 10 mg/kg IP
How it was run: as §1

rat CB2 receptors [22] = assay: Erk1/2; type: cell-based
central nervous system = conditions: IP; cited from earlier work
naïve rats [23] = assay: Open-field chamber testing; type: in vivo, rat; conditions: 1 mg/kg IP

CN1CCCCC1Cn1cc(C(=O)c2cc([N+](=O)[O-])ccc2I)c2ccccc21 (single isomer, unassigned; (+)) [(+)AM1241]
Functional character at rat CB2 (rat CB2 receptors [1]): protean agonists | Functional character at human CB2 (human CB2 receptors): protean agonists

COc1ccc(C(=O)c2c(C)n(CCN3CCOCC3)c3cc(I)ccc23)cc1 [AM630, reference compound]
Effect on paw withdrawal threshold, given alone ([2]; 5 mg/kg IP): had no effect

CN1CCCCC1Cn1cc(C(=O)c2cc([N+](=O)[O-])ccc2I)c2ccccc21 (centres unmarked) [AM1241, (2-iodo-5-nitrophenyl)-[1-(1-methylpiperidin-2-ylmethyl)-1H-indol-3-yl]methanone]
Functional behaviour in fluorometric image plate reader functional assays (human CB2 receptor [3]): apparent antagonist | Effect on tactile allodynia [4]: attenuated tactile allodynia in a dose-related manner | Functional behaviour in cAMP inhibition assays, human CB2 (human CB2 receptor [5]): agonist | Functional behaviour in cAMP inhibition assays, mouse CB2 (mouse CB2 receptors): inverse agonist | Functional behaviour in cyclase assays (human CB2 receptor [6]): neutral antagonist | Functional behaviour in cyclase assays at lower forskolin concentrations (human CB2 receptor [6]; lower forskolin concentrations): agonist | Functional behaviour in Erk activation assays (human CB2 receptor [7]): apparent agonist | Functional behaviour in cAMP inhibition assays, rat CB2 (rat CB2 receptors [8]): inverse agonist

CCCCCCC(C)(C)c1ccc([C@@H]2C[C@H](O)CC[C@H]2CCCO)c(O)c1 [CP 55,940, reference compound]
Functional behaviour in cAMP activation assay, rat CB2 (rat CB2 receptor [9]): strong agonist activity | cAMP activation assays Rat CB2 Emax (rat CB2 receptor [9]; forskolin 10 µM, NA = not active at 1 µM): 100% | Functional behaviour in GTPγ[35S] assay, rat CB2 (rat CB2 receptor [10]): agonist activity | EC50 (rat CB2 receptor [10]; read-out: GTPγ[35S] functional assays Rat CB2 EC50, agonism): 2.3 ± 1.8 nM | GTPγ[35S] functional assays Rat CB2 Emax (rat CB2 receptor [10]; relative to efficacy of CP 55,940): 112%

COc1ccc2c(c1)c(CCN1CCOCC1)c(C)n2C(=O)c1cccc(Cl)c1Cl [L768242]
Functional character at rat CB2 (rat CB2 receptors [1]): protean agonists | Functional character at human CB2 (human CB2 receptors): protean agonists

CCCCCCN1C(=O)/C(=N\NC(=O)c2ccccc2)c2ccccc21 [MDA19, N′-[(3Z)-1-(1-hexyl)-2-oxo-1,2-dihydro-3H-indol-3-ylidene]benzohydrazide]
EC50 (rat CB1 receptor [11]): 427 ± 35 nM | Functional behaviour in GTPγ[35S] assay, rat CB1 (rat CB1 receptor [11]): agonist | Emax (rat CB1 receptor [11]; read-out: GTPγ[35S] functional assays Rat CB1 Emax): 54% | Antiallodynic effects compared with 1 mg/kg WIN 55,212-2 IP ([2]; 15 mg/kg IP): not significantly different | Antiallodynic effect, area under the curve ([2]; 15 mg/kg versus 5 mg/kg or vehicle): significantly (P < 0.01) greater antiallodynic effect | Effect on tactile allodynia ([2]; IP): attenuated tactile allodynia in a dose-related manner | Antiallodynic effect after pretreatment with AM630 ([2]; MDA19 10 mg/kg IP, AM630 5 mg/kg IP 15 minutes before, P < 0.05): significantly reversed | Efficacy in attenuating tactile allodynia ([2]; after a 15 mg/kg dose IP): 70% ± 10% | Effect on mechanical allodynia (paclitaxel-treated rats; versus vehicle-treated rats): suppressed mechanical allodynia | %MPE paw withdrawal threshold AUC versus vehicle (paclitaxel-treated rats; n = 5 per group): significantly different (P < 0.05) | Ki (human CB1 receptor [12]): 150 nM | Functional behaviour in cAMP activation assay, rat CB2 (rat CB2 receptor [9]): no activity | EC50 (human CB2 receptor [13]): 83 ± 19 nM | Functional behaviour in GTPγ[35S] assay, human CB2 (human CB2 receptor [13]): agonist | Emax (human CB2 receptor [13]; read-out: GTPγ[35S] functional assays Human CB2 Emax): 65.4% | Effect on mechanical allodynia [14]: had no effect | Ki (rat CB2 receptor [15]): 16.3 ± 2.1 nM | Affinity ratio rat CB2 over rat CB1 (rat CB2 receptor [15]; from Ki values): ~70 fold | EC50 (rat CB1 receptor [16]): 814 ± 83 nM | Functional behaviour in cAMP activation assay, rat CB1 (rat CB1 receptor [16]): agonist | Emax (rat CB1 receptor [16]; read-out: cAMP activation assays Rat CB1 Emax): 89% | Ki (human CB2 receptor [17]): 43.3 ± 10.3 nM | EC50 (human CB1 receptor [18]): 922 ± 56 nM | Functional behaviour in GTPγ[35S] assay, human CB1 (human CB1 receptor [18]): agonist | Emax (human CB1 receptor [18]; read-out: GTPγ[35S] functional assays Human CB1 Emax): 64.5% | Effect on exploratory behavior (distance traveled, ambulatory time, vertical movements, zone entries) (naïve rats [19]): had no effect on exploratory behavior | Ki (rat CB1 receptor [20]): 1130 ± 574 nM | Effect on mechanical allodynia [21]: suppressed mechanical allodynia | Time of peak effect for reversing mechanical allodynia [21]: 30 min | Activation of Erk1/2 after PTX (rat CB2 receptors [22]; 200 ng/mL PTX 16 hours before 10 µM MDA19): blocked | Functional behaviour in Erk1/2 activation (phosphorylation of Erk1/2) (rat CB2 receptors [22]; 10 µM, 30 minutes, CHO-rCB2 cells): behaved as an agonist and induced phosphorylation of Erk1/2 | Activation of Erk1/2 after AM630 (rat CB2 receptors [22]; 20 µM AM630 30 minutes before 10 µM MDA19): blocked | EC50 (rat CB2 receptor [10]): 19.7 ± 14 nM | Functional behaviour in GTPγ[35S] assay, rat CB2 (rat CB2 receptor [10]): inverse agonist | Emax (rat CB2 receptor [10]; read-out: GTPγ[35S] functional assays Rat CB2 Emax): -42%

Cc1c(C(=O)c2cccc3ccccc23)c2cccc3c2n1[C@H](CN1CCOCC1)CO3 [WIN 55,212-2, reference compound]
Doses with adverse effects in the central nervous system (central nervous system): > 1 mg/kg | Adverse effects ([2]; 3 mg/kg IP): immobility and increased sensitivity to noise and handling | Effect on tactile allodynia ([2]; IP): attenuated tactile allodynia in a dose-related manner | ED50 tactile allodynia ([2]; IP, at 15 minutes, 95% CI = 0.5–0.9 mg/kg): 0.7 mg/kg | Effect on exploratory behavior (distance traveled, ambulatory time, vertical movements, zone entries) (naïve rats [23]): significantly decreased exploratory behavior

O=C(CCCN1CCC(O)(c2ccc(Cl)cc2)CC1)c1ccc(F)cc1 [haloperidol]
Effect on exploratory behavior (distance traveled, ambulatory time, vertical movements, zone entries) (naïve rats [23]): significantly decreased exploratory behavior
